According to ChEMBL document CHEMBL5696442, “Discovery of type II inhibitors of TGFβ-activated kinase 1 (TAK1) and mitogen-activated protein kinase kinase kinase kinase 2 (MAP4K2)” (J Med Chem, 2015):
The source made the active and inactive calls. No cut-off for these calls is given here.

Tests used:
[1] = biological target: T1, Proto-oncogene tyrosine-protein kinase Src (Homo sapiens, UniProt P12931); experiment: Inhibition of SRC Lys1 labeling site in human Huh-7 cell lysate at 1 uM by KiNativ Profiling analysis relative to control; format: subcellular
[2] = biological target: T1, Proto-oncogene tyrosine-protein kinase Src; experiment: Inhibition of SRC Lys1 labeling site in human A-375 cells at 0.5 uM by KiNativ Profiling analysis relative to control; format: cell-based
Ephrin type-B receptor 2 = Ephrin type-B receptor 2 (Homo sapiens, UniProt P29323); experiment: Inhibition of EphB2 (unknown origin) ACT labeling site by KiNativ Profiling analysis
GEN2.2 = experiment: Inhibition of CL097 induced IKKalpha/beta phosphorylation level in human GEN2.2 cells at 1 uM preincubated with compound for 1 hr followed by CL097 stimulation and measured after 30 mins by Western blot analysis; format: functional, cell-based
[3] = biological target: Serine/threonine-protein kinase 26 (Homo sapiens) (UniProt Q9P289); experiment: Inhibition of MST4 Lys1 labeling site in human A-375 cells at 5 uM by KiNativ Profiling analysis relative to control; format: cell-based
[4] = biological target: Serine/threonine-protein kinase Nek7 (Homo sapiens) (UniProt Q8TDX7); experiment: Inhibition of NEK7 Lys1 labeling site in human A-375 cells at 5 uM by KiNativ Profiling analysis relative to control; format: cell-based
[5] = biological target: Cyclin-dependent kinase 17 (Homo sapiens) (UniProt Q00537); experiment: Inhibition of PCTAIRE2 Lys1 labeling site harbouring SKLTENLVALKEIR in human A-375 cells at 5 uM by KiNativ Profiling analysis relative to control; format: cell-based
[6] = biological target: Ribosomal protein S6 kinase alpha-2 (Homo sapiens) (UniProt Q15349); experiment: Inhibition of RSK3 Protein Kinase Domain in human A-375 cells at 5 uM by KiNativ Profiling analysis relative to control; format: cell-based
Procedure, shortened: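 Live A375 melanoma cells treated with compound at 5 or 0.5 μM, then lysed. Lysate kinases were labeled with a lysine-reactive ATP or ADP-biotin probe. Inhibition was read as protection of labeling sites from the probe.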

[7] = biological target: 5'-AMP-activated protein kinase catalytic subunit alpha-1 (Homo sapiens) (UniProt Q13131); experiment: Inhibition of AMPKa1 ATP Loop labeling site in human A-375 cells at 0.5 uM by KiNativ Profiling analysis relative to control; format: cell-based
Procedure, shortened: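 Live A375 melanoma cells were treated with compound at 5 or 0.5 μM, then lysed. The lysates were labeled with a lysine-reactive ATP or ADP-biotin probe. Kinase protection from probe labeling was measured by KiNativ.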

[8] = biological target: T2, Serine/threonine-protein kinase LATS2 (Homo sapiens) (UniProt Q9NRM7); experiment: Inhibition of LATS2 Lys2 labeling site in human A-375 cells at 0.5 uM by KiNativ Profiling analysis relative to control; format: cell-based
T2 sequence (whole entry): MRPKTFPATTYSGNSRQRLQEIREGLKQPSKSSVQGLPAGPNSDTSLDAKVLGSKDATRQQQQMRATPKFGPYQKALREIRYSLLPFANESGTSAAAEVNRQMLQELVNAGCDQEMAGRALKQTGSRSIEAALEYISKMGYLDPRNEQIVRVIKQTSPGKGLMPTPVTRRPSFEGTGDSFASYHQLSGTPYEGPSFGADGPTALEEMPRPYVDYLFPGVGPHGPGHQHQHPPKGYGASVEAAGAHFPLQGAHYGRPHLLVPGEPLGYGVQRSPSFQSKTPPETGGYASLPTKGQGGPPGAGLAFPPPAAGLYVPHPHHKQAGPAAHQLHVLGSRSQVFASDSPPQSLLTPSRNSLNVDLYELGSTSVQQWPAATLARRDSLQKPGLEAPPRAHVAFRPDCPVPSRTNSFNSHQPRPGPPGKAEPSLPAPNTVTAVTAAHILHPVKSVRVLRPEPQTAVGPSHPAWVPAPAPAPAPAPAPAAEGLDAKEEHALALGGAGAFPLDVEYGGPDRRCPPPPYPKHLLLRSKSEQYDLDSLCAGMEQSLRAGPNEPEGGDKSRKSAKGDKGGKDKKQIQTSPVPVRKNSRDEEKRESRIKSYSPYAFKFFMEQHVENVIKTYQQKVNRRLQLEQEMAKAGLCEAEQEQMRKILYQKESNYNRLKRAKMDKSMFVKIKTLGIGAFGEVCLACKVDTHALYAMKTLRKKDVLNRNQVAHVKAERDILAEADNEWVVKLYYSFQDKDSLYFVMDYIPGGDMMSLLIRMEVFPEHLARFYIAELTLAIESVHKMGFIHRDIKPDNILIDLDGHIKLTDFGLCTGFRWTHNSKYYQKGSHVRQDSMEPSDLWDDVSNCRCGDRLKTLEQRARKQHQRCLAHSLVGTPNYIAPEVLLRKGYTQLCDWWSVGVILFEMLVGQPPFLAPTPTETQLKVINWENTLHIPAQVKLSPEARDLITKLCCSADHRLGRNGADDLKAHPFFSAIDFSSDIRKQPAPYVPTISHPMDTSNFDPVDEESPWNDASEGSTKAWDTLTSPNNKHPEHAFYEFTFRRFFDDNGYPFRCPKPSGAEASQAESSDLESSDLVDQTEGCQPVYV

[9] = biological target: Dual specificity mitogen-activated protein kinase kinase 1 (Homo sapiens) (UniProt Q02750); experiment: Inhibition of MAP2K1 Lys2 labeling site harbouring DVKPSNILVNSR in human A-375 cells at 0.5 uM by KiNativ Profiling analysis relative to control; format: cell-based
[10] = biological target: Protein kinase C alpha type (Homo sapiens) (UniProt P17252); experiment: Inhibition of PKCa Lys2 labeling site in human A-375 cells at 0.5 uM by KiNativ Profiling analysis relative to control; format: cell-based
[11] = biological target: T3, Aurora kinase A (Homo sapiens) (UniProt O14965); experiment: Inhibition of AurA ATP Loop labeling site in human A-375 cells at 0.05 uM by KiNativ Profiling analysis relative to control; format: cell-based
T3 sequence (whole entry): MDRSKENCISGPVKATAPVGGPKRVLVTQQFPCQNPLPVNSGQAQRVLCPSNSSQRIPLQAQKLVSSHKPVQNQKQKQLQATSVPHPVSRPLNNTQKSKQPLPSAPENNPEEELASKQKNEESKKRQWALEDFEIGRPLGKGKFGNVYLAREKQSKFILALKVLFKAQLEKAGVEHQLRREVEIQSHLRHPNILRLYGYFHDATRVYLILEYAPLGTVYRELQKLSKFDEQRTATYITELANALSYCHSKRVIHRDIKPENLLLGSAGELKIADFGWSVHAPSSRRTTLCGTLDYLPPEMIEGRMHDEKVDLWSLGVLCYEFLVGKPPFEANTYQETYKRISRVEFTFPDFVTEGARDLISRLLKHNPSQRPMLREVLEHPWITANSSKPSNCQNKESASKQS

[12] = biological target: Casein kinase II subunit alpha (Homo sapiens) (UniProt P68400); experiment: Inhibition of CK2a1 Protein Kinase Domain in human A-375 cells at 0.05 uM by KiNativ Profiling analysis relative to control; format: cell-based
[13] = biological target: Serine/threonine-protein kinase MARK2 (Homo sapiens) (UniProt Q7KZI7); experiment: Inhibition of MARK2 Lys2 labeling site harbouring FIVHRDLKAENLLLDADMNIK in human A-375 cells at 0.05 uM by KiNativ Profiling analysis relative to control; format: cell-based
Sequence of Serine/threonine-protein kinase MARK2 (Homo sapiens) (Q7KZI7 whole entry): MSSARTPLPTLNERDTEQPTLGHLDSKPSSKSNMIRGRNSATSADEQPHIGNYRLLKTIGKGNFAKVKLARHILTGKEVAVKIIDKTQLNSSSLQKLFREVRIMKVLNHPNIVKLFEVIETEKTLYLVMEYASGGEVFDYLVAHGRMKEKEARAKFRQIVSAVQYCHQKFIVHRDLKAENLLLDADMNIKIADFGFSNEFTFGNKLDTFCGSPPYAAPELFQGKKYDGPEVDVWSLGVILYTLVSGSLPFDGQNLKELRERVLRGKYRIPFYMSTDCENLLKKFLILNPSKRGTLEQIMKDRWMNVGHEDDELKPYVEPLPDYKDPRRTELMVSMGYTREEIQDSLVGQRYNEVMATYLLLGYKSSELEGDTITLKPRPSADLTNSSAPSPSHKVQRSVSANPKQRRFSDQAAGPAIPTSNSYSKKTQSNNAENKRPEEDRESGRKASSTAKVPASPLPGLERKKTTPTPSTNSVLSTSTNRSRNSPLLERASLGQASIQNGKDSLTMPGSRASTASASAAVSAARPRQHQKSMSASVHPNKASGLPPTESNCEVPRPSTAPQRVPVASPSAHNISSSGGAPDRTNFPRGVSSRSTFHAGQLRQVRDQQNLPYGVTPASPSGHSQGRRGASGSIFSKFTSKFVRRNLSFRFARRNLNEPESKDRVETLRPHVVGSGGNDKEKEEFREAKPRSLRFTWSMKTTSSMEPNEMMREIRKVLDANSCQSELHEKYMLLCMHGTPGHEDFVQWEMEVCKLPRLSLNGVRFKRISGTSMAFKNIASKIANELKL

T1 sequence (P12931 2-536 limits assumed): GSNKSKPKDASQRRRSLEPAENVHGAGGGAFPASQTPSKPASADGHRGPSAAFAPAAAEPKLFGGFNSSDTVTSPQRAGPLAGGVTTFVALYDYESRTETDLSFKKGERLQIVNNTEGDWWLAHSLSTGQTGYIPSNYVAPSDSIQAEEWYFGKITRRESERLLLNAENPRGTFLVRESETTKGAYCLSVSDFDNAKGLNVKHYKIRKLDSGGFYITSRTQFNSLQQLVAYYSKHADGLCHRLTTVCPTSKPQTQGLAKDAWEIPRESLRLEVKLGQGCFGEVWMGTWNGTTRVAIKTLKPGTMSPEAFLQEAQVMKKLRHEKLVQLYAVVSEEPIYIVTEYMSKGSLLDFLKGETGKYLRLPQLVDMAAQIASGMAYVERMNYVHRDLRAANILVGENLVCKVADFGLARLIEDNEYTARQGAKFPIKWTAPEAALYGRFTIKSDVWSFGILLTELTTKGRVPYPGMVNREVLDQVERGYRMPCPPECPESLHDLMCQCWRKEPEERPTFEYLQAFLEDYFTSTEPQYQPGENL
Sequence of Cyclin-dependent kinase 17 (Homo sapiens) (Q00537 whole entry, looked up, the tested form may be a part): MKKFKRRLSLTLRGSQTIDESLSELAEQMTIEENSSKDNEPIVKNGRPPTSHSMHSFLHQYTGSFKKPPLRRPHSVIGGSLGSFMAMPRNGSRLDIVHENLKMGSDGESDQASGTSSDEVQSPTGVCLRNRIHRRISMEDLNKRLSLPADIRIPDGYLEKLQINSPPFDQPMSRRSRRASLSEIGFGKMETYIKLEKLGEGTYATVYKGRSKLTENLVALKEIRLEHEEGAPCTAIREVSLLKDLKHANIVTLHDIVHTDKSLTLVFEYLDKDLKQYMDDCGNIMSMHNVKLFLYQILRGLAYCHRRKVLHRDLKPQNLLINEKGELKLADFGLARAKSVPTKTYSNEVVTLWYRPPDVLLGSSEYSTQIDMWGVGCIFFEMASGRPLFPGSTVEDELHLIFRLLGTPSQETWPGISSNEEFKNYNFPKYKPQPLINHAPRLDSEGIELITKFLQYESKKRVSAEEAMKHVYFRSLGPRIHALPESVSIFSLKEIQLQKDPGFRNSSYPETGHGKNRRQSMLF
Sequence of 5'-AMP-activated protein kinase catalytic subunit alpha-1 (Homo sapiens) (Q13131 whole entry, looked up): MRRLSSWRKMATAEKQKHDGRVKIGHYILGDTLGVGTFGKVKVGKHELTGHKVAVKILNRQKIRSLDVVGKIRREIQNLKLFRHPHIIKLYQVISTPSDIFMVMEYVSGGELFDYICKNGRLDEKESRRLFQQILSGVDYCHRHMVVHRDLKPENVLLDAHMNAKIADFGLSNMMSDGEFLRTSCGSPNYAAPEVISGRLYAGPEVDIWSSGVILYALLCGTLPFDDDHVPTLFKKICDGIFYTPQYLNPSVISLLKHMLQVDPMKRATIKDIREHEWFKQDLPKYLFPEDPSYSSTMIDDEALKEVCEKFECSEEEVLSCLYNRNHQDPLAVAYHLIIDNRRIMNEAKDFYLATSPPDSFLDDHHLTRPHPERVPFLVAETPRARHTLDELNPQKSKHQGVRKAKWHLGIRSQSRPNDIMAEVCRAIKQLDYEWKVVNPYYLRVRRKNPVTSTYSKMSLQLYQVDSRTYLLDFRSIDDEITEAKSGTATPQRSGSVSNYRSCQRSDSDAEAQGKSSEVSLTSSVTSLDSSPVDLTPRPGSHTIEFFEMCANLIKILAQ
Sequence of Ribosomal protein S6 kinase alpha-2 (Homo sapiens) (Q15349 whole entry, the tested form may be a part): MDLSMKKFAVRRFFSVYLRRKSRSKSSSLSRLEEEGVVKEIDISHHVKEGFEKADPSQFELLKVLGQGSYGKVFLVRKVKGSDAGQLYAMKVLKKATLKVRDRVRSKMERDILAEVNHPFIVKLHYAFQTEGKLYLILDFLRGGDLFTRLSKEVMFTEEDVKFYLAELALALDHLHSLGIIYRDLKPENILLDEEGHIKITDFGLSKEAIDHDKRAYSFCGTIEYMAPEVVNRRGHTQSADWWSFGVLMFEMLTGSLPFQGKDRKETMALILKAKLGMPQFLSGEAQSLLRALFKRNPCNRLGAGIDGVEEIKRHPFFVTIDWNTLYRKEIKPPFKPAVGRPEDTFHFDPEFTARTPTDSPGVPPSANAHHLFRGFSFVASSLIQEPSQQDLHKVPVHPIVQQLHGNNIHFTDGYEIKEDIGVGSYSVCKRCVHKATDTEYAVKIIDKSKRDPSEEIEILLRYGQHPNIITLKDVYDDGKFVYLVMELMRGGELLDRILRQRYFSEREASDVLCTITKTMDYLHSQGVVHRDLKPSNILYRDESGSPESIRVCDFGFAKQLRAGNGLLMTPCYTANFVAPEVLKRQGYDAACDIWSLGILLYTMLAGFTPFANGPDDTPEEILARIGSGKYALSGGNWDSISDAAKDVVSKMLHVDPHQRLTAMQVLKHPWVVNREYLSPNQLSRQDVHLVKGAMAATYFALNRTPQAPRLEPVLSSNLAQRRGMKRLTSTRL
Sequence of Casein kinase II subunit alpha (Homo sapiens) (P68400 whole entry, looked up, the tested form may be a part): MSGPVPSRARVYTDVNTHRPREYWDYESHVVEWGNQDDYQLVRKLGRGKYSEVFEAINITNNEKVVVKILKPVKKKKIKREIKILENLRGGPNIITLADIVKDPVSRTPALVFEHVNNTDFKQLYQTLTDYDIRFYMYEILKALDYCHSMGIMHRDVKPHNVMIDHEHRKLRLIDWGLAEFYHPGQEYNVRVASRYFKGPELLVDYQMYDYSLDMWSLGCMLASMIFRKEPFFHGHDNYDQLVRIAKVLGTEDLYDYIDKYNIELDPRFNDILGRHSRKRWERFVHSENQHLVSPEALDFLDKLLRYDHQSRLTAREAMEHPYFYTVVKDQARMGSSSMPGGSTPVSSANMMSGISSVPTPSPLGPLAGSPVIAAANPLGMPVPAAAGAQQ
Sequence of Dual specificity mitogen-activated protein kinase kinase 1 (Homo sapiens) (Q02750 whole entry): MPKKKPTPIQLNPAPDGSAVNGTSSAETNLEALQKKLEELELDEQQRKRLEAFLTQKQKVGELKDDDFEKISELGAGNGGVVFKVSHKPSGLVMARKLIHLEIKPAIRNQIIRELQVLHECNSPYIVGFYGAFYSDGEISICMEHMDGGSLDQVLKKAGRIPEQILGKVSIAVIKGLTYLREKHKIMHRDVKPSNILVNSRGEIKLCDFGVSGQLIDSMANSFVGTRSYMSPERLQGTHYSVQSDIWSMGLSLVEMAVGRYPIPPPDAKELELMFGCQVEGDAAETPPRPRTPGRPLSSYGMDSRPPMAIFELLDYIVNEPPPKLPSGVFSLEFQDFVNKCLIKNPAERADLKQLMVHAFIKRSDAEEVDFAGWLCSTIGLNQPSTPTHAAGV
Sequence of Ephrin type-B receptor 2 (P29323 whole entry): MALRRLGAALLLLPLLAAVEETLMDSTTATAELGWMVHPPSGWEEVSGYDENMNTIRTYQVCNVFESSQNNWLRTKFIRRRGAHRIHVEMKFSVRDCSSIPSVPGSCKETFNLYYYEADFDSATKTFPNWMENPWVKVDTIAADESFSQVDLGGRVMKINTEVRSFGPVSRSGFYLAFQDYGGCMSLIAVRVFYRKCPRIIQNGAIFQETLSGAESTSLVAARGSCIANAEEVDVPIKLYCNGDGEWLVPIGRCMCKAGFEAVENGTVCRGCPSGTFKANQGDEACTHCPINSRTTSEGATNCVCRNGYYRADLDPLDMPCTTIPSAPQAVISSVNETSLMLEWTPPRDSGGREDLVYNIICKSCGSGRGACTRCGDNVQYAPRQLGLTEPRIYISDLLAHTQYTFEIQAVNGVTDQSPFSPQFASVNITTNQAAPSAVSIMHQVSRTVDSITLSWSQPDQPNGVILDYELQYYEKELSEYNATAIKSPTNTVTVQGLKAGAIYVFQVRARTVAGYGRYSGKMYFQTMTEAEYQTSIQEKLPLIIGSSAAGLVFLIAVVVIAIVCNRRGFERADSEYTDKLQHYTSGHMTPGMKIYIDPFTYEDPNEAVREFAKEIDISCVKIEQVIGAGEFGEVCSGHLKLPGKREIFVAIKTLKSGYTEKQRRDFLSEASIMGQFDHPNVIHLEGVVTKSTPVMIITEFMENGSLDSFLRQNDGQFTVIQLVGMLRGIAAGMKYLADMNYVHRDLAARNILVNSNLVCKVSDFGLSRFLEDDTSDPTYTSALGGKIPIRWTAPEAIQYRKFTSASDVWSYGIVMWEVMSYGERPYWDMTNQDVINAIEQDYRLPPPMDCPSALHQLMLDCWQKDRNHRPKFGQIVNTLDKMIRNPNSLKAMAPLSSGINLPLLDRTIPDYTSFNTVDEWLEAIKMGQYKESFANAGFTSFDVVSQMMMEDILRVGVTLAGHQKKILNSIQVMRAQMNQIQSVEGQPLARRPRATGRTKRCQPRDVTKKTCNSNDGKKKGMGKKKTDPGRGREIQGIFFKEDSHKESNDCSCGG

SMILES	inhibition [1] [%]	inhibition [2] [%]	IC50 (Ephrin type-B receptor 2) [nM]	inhibition (GEN2.2)	inhibition [3] [%]	inhibition [4] [%]	inhibition [5] [%]	inhibition [6] [%]	inhibition [7] [%]	inhibition [8] [%]	inhibition [9] [%]	inhibition [10] [%]	inhibition [11] [%]	inhibition [12] [%]	inhibition [13] [%]
CNc1cc(Oc2cc(C(=O)Nc3cc(N4CCN(C)CC4)cc(C(F)(F)F)c3)ccc2C)ncn1	18.1														
CCN1CCN(Cc2ccc(NC(=O)c3ccc(C)c(Oc4ccnc5[nH]ccc45)c3)cc2C(F)(F)F)CC1		77.2	672	Active	1.1	0.3	73.3	5.8	-0.8	12.6	-3.9	65	32.5	-4.1	11.3
CNc1cc(Oc2cc(C(=O)Nc3cc(-n4cnc(C)c4)cc(C(F)(F)F)c3)ccc2C)ncn1	-2.8			inactive											
CCN1CCN(Cc2ccc(NC(=O)c3ccc(C)c(/C=C/c4cnc5[nH]ccc5c4OC)c3)cc2C(F)(F)F)CC1		72.5	75		-6.1	-1.8	24.3	20	-2.7	6.4	1.8	48.2	14.1	11.4	14.2
